Assay results of several laboratories.
Each line is one published result; the experiments were not run side by side.
SIGMAR1: Sigma non-opioid intracellular receptor 1 (SIGMAR1, Homo sapiens, UniProt Q99720)
Nectin-4: Nectin-4 (Homo sapiens, UniProt Q96NY8)
PFF0160c E182D: Dihydroorotate dehydrogenase (quinone), mitochondrial (PFF0160c, Plasmodium falciparum, UniProt Q08210, E182D)

| SMILES | target | read-out | mode | method | measurement | value |
| --- | --- | --- | --- | --- | --- | --- |
| CN1CCN(C2=Nc3ccccc3Oc3ccc(Cl)cc32)CC1 | SIGMAR1 | ligand displacement |  | radioligand | Ki | > 10000 nM |
| CCCC[C@@H]1NC(=O)[C@H](Cc2ccc(O)cc2)NC(=O)[C@@H]2CCCN2C(=O)[C@H](CC(=O)O)NC(=O)[C@H](C)NC(=O)[C@H](Cc2ccccc2)NC(=O)[C@@H]2CSCCC(=O)N3CN(CN(C3)C(=O)CCSC[C@H](NC(C)=O)C(=O)N[C@@H](CC(C)(C)C)C(=O)N3CCC[C@H]3C(=O)N[C@@H](CCC(=O)O)C(=O)N[C@H](CCCCNC(=O)CCc3cn(CCOCCOCCOCCOCCOCCC(=O)N[C@H]4CSCCC(=O)N5CN6CN(C5)C(=O)CCSC[C@H](NC(=O)[C@@H](CC(=O)O)NC(=O)[C@H](Cc5cccc7ccccc57)NC(=O)[C@@H]5CCCN5C4=O)C(=O)N[C@@H](CCSC)C(=O)N[C@@H](CCCCNC(=N)N)C(=O)N[C@@H](CC(=O)O)C(=O)N[C@@H](Cc4c[nH]c5ccccc45)C(=O)N[C@@H](CO)C(=O)N[C@@H]([C@@H](C)O)C(=O)N4CCC[C@H]4C(=O)N4C[C@H](O)C[C@H]4C(=O)N[C@@H](Cc4c[nH]c5ccccc45)C(=O)N[C@H](C(N)=O)CSCCC6=O)nn3)C(=O)N3CCC[C@H]3C(=O)N[C@@H](Cc3ccc(O)cc3)C(=O)N2)C(=O)CCSCCNC1=O | Nectin-4 | binding |  | SPR | Kd | 1.6 nM |
| CC1CCN(CCCC(=O)c2ccc(F)cc2)CC1 | SIGMAR1 | ligand displacement |  | radioligand | Ki | 10.1 nM |
| CCCC[C@@H]1NC(=O)[C@H](Cc2ccc(O)cc2)NC(=O)[C@@H]2CCCN2C(=O)[C@H](CC(=O)O)NC(=O)[C@H](C)NC(=O)[C@H](Cc2ccccc2)NC(=O)[C@@H]2CSCCC(=O)N3CN(CN(C3)C(=O)CCSC[C@H](NC(C)=O)C(=O)N[C@@H](CC(C)(C)C)C(=O)N[C@@H](CCC(=O)O)C(=O)N[C@@H](CCC(=O)O)C(=O)N[C@H](CCCCNC(=O)CCc3cn(CCOCCOCCOCCN(CCOCCOCCOCCC(=O)N[C@H]4CSCCC(=O)N5CN6CN(C5)C(=O)CCSC[C@H](NC(=O)[C@@H](CC(=O)O)NC(=O)[C@H](Cc5cccc7ccccc57)NC(=O)[C@@H]5CCCN5C4=O)C(=O)N[C@@H](CCSC)C(=O)N[C@@H](CCCCNC(=N)N)C(=O)N[C@@H](CC(=O)O)C(=O)N[C@@H](Cc4c[nH]c5ccccc45)C(=O)N[C@@H](CO)C(=O)N[C@@H]([C@@H](C)O)C(=O)N4CCC[C@H]4C(=O)N4C[C@H](O)C[C@H]4C(=O)N[C@@H](Cc4c[nH]c5ccccc45)C(=O)N[C@H](C(N)=O)CSCCC6=O)CCOCCOCCOCCn4cc(CCC(=O)NCCCC[C@H]5NC(=O)[C@H](CCC(=O)O)NC(=O)[C@H](CCC(=O)O)NC(=O)[C@H](CC(C)(C)C)NC(=O)[C@@H](NC(C)=O)CSCCC(=O)N6CN7CN(C6)C(=O)CCSC[C@H](NC(=O)[C@H](Cc6ccc(O)cc6)NC(=O)[C@@H]6CCCN6C5=O)C(=O)N[C@@H](Cc5ccccc5)C(=O)N[C@@H](C)C(=O)N[C@@H](CC(=O)O)C(=O)N5CCC[C@H]5C(=O)N[C@@H](Cc5ccc(O)cc5)C(=O)N[C@@H](CCCC)C(=O)N[C@H](C(N)=O)CSCCC7=O)nn4)nn3)C(=O)N3CCC[C@H]3C(=O)N[C@@H](Cc3ccc(O)cc3)C(=O)N2)C(=O)CCSC[C@@H](C(N)=O)NC1=O | Nectin-4 | binding |  | SPR | Kd | 5 nM |
| N[C@@H](CC(=O)O)C(=O)O | tar (Salmonella enterica, UniProt P02941, E302Q/E491Q) | binding |  |  | Kd | 1000 nM |
| O=S(=O)(O)c1nc2ccccc2[nH]1 | racE (Bacillus subtilis, UniProt P94556) | enzyme activity | inhibitor | absorbance | IC50 | 128000 nM |
| CC(CN1c2ccccc2Sc2ccccc21)N(C)C (stereo not drawn) | SIGMAR1 | ligand displacement |  | radioligand | Ki | 433 nM |
| O=C(CNCC1CCCCC1)Nc1cc(C(F)(F)F)ccc1Cl | PFF0160c E182D | enzyme activity | inhibitor | absorbance | IC50 | 8390 nM |
| Cc1cccc(CN2CCN(C(c3ccccc3)c3ccc(Cl)cc3)CC2)c1 (stereo not drawn) | SIGMAR1 | ligand displacement |  | radioligand | Ki | 1250 nM |
| O=C1C(c2ccccc2)=C(Nc2ccc([N+](=O)[O-])cc2)c2ccccc21 | Dihydroorotate dehydrogenase (quinone), mitochondrial (PFF0160c, Plasmodium falciparum, UniProt Q08210) | enzyme activity | inhibitor | absorbance | IC50 | 2150 nM |
| Cc1c2ccncc2c(C)c2c1[nH]c1ccccc12 | SIGMAR1 | ligand displacement |  | radioligand | Ki | > 10000 nM |
| CCC(c1ccccc1)c1nn2c(-c3cccs3)nnc2s1 (stereo not drawn) | PFF0160c E182D | enzyme activity | inhibitor | absorbance | IC50 | 171 nM |
| CCCC[C@@H]1NC(=O)[C@H](Cc2ccc(O)cc2)NC(=O)[C@@H]2CCCN2C(=O)[C@H](CC(=O)O)NC(=O)[C@H](C)NC(=O)[C@H](Cc2ccccc2)NC(=O)[C@@H]2CSCCC(=O)N3CN(CN(C3)C(=O)CCSC[C@H](NC(C)=O)C(=O)N[C@@H](CC(C)(C)C)C(=O)N3CCC[C@H]3C(=O)N[C@@H](CCC(=O)O)C(=O)N[C@H](CCCCNC(=O)CCc3cn(CCOCCOCCOCCN(CCOCCOCCOCCC(=O)N[C@H]4CSCCC(=O)N5CN6CN(C5)C(=O)CCSC[C@H](NC(=O)[C@@H](CC(=O)O)NC(=O)[C@H](Cc5cccc7ccccc57)NC(=O)[C@@H]5CCCN5C4=O)C(=O)N[C@@H](CCSC)C(=O)N[C@@H](CCCCNC(=N)N)C(=O)N[C@@H](CC(=O)O)C(=O)N[C@@H](Cc4c[nH]c5ccccc45)C(=O)N[C@@H](CO)C(=O)N[C@@H]([C@@H](C)O)C(=O)N4CCC[C@H]4C(=O)N4C[C@H](O)C[C@H]4C(=O)N[C@@H](Cc4c[nH]c5ccccc45)C(=O)N[C@H](C(N)=O)CSCCC6=O)CCOCCOCCOCCn4cc(CCC(=O)NCCCC[C@H]5NC(=O)[C@H](CCC(=O)O)NC(=O)[C@@H]6CCCN6C(=O)[C@H](CC(C)(C)C)NC(=O)[C@@H](NC(C)=O)CSCCC(=O)N6CN7CN(C6)C(=O)CCSC[C@H](NC(=O)[C@H](Cc6ccc(O)cc6)NC(=O)[C@@H]6CCCN6C5=O)C(=O)N[C@@H](Cc5ccccc5)C(=O)N[C@@H](C)C(=O)N[C@@H](CC(=O)O)C(=O)N5CCC[C@H]5C(=O)N[C@@H](Cc5ccc(O)cc5)C(=O)N[C@@H](CCCC)C(=O)N[C@H](C(N)=O)CSCCC7=O)nn4)nn3)C(=O)N3CCC[C@H]3C(=O)N[C@@H](Cc3ccc(O)cc3)C(=O)N2)C(=O)CCSC[C@@H](C(N)=O)NC1=O | Nectin-4 | binding |  | SPR | Kd | 3.9 nM |
| COc1cc(Nc2ccnc3cc(-c4ccncc4)ccc23)cc(OC)c1OC | PFF0160c E182D | enzyme activity | inhibitor | absorbance | IC50 | 1510 nM |
| CCCC[C@@H]1NC(=O)[C@H](Cc2ccc(O)cc2)NC(=O)[C@@H]2CCCN2C(=O)[C@H](CC(=O)O)NC(=O)[C@H](C)NC(=O)[C@H](Cc2ccccc2)NC(=O)[C@@H]2CSCCC(=O)N3CN(CN(C3)C(=O)CCSC[C@@H](C(N)=O)NC1=O)C(=O)CCSCCC(=O)N[C@@H](CC(C)(C)C)C(=O)N1CCC[C@H]1C(=O)N[C@@H](CCC(=O)O)C(=O)N[C@H](CCCCNC(=O)CCc1cn(CCOCCOCCOCCOCCOCCC(=O)N[C@H]3CSCCC(=O)N4CN5CN(C4)C(=O)CCSC[C@H](NC(=O)[C@@H](CC(=O)O)NC(=O)[C@H](Cc4cccc6ccccc46)NC(=O)[C@@H]4CCCN4C3=O)C(=O)N[C@@H](CCSC)C(=O)N[C@@H](CCCCNC(=N)N)C(=O)N[C@@H](CC(=O)O)C(=O)N[C@@H](Cc3c[nH]c4ccccc34)C(=O)N[C@@H](CO)C(=O)N[C@@H]([C@@H](C)O)C(=O)N3CCC[C@H]3C(=O)N3C[C@H](O)C[C@H]3C(=O)N[C@@H](Cc3c[nH]c4ccccc34)C(=O)N[C@H](C(N)=O)CSCCC5=O)nn1)C(=O)N1CCC[C@H]1C(=O)N[C@@H](Cc1ccc(O)cc1)C(=O)N2 | Nectin-4 | binding |  | SPR | Kd | 1.4 nM |
